# In ChEMBL document CHEMBL3994589, “Total Synthesis and in Vitro Anti-Tumor-Promoting Activities of Racemic Acetophenone Monomers from Acronychia trifoliolata” (J Nat Prod, 2016):
# Assays:
# [1] = Inhibition of TPA-induced EBV-early antigen activation in human Raji cells after 48 hrs by indirect immunofluorescence method; assay type: cell-based, human gammaherpesvirus 4
# Outline: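 EBV-EA activation induced in Raji cells by 32 pmol/mL TPA, with compounds tested over molar ratios relative to TPA. IC50 is the compound concentration inhibiting 50% of the positive control activated with 32 nM TPA.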
# [2] = test system: human gammaherpesvirus 4; assay: Inhibition of TPA-induced EBV-early antigen activation in human Raji cells assessed as reduction in EBV-EA positive cells at 1000 molar ratio per TPA after 48 hrs by indirect immunofluorescence method relative to TPA; values are per cent of control
# [3] = test system: human gammaherpesvirus 4; assay: Inhibition of TPA-induced EBV-early antigen activation in human Raji cells assessed as reduction in EBV-EA positive cells at 100 molar ratio per TPA after 48 hrs by indirect immunofluorescence method relative to TPA; values are per cent of control
# [4] = Cytotoxicity against human Raji cells assessed as cell viability at 1000 molar ratio per TPA after 48 hrs by trypan blue staining based method; conditions: read-out: Activity
# Outline: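 Raji cells exposed to test compounds at 1000 mol ratio to TPA (TPA 32 pmol/mL) in the EBV-EA activation assay; viability of treated cells scored by trypan blue staining and reported as percentage.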
# [5] = test system: human gammaherpesvirus 4; assay: Inhibition of TPA-induced EBV-early antigen activation in human Raji cells assessed as reduction in EBV-EA positive cells at 10 molar ratio per TPA after 48 hrs by indirect immunofluorescence method relative to TPA; values are per cent of control
# [6] = test system: human gammaherpesvirus 4; assay: Inhibition of TPA-induced EBV-early antigen activation in human Raji cells assessed as reduction in EBV-EA positive cells at 500 molar ratio per TPA after 48 hrs by indirect immunofluorescence method relative to TPA; values are per cent of control
Compound,IC50 [1] [µM],"level, % of control [2] [%]","level, % of control [3] [%]","viability at 48 h, 1000 molar ratio per TPA [4] [%]","level, % of control [5] [%]","level, % of control [6] [%]"
COc1c2c(c(CC=C(C)C)c(O)c1C(C)=O)OC(C(C)(C)O)C2 (racemic),7.7,0,74.3,60,93.3,30.6
COc1cc(/C=C/C(=O)CC(=O)/C=C/c2ccc(O)c(OC)c2)ccc1O [CURCUMIN],12.1,0,80.1,–,100,21.1
COc1c(CCC(C)C)c2c(c(O)c1C(C)=O)CC(O)C(C)(C)O2 (stereo not given),8.1,0,78.8,60,97.8,36.6
COc1c2c(c(CC=C(C)C)c(O)c1C(C)=O)OC(C)(C)C(O)C2 (racemic),7.3,0,65.5,60,92.4,26.5
COc1c(CC=C(C)C)c2c(c(O)c1C(C)=O)CC(C(C)(C)O)O2 (racemic),8,0,75.5,60,94.9,32
COc1c2c(c(CCC(C)C)c(O)c1C(C)=O)OC(C)(C)C(O)C2 (racemic),9.3,4.9,76,60,97.7,31.5

# Further compounds by falling IC50 [1], results first:
IC50 [1] [µM],Compound,"level, % of control [2] [%]","level, % of control [3] [%]","viability at 48 h, 1000 molar ratio per TPA [4] [%]","level, % of control [5] [%]","level, % of control [6] [%]"
15.7,COc1c2c(cc(O)c1C(C)=O)OC(O)C2 (racemic),10.8,77.9,60,100,53.3
15,COc1c(CC=C(C)C)c2c(c(OC(C)=O)c1C(C)=O)CC(C(C)(C)O)O2 (stereo not given),7,71,60,100,43.8
9.6,COc1c2c(c(CC=C(C)C)c(OC(C)=O)c1C(C)=O)OC(C(C)(C)O)C2 (stereo not given),5.3,78.6,60,97.8,33.9
8.9,COc1c(CC=C(C)C)c2c(c(O)c1C(C)=O)CC(O)C(C)(C)O2 (racemic),3,72.5,60,96.9,29.1
8.4,COc1c(CC=C(C)C)c(O)c2c(c1C(C)=O)OC(C)(C)C(O)C2 (racemic),1.5,68.2,60,96.6,27.1
